# Bioassay records from PubChem.
# TAAR1 antag: human TAAR1 antagonism; Q96RJ0; CHO RD-HGA16 TAAR1, Fluo-8 calcium fluorescence, antagonist; inhibition, % at 3 µM; actives 1.5% (n = 360,000);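 active = inhibition above a per-plate cutoff, the mean inhibition of test compounds on that plate plus 3 SD, cut at about 49% in these data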;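 note: 0% = DMSO plus EC80 beta-PEA response and 100% = DMSO alone without agonist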
#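 Material: RD-HGA16 CHO cells with stable hTAAR1 and Gα16; Dosing: single nominal final test compound concentration of 3 µM; Schedule: seeding 17-24 h prior, 75-min 37 °C, 30-min RT dye loading; Detection: kinetic Fluo-8 calcium fluorescence measurement; Measure: % inhibition from peak post-agonist over basal fluorescence ratio; Benchmarks: vehicle and agonist controls.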
# M1 ag: activates human CHRM1 receptor | P11229 | CHO-K1 hM1, Fluo-8 calcium fluorescence, agonist mode; 0% DMSO, 100% acetylcholine EC100 | activation, % at 3 µM | actives 0.33% (n = 360,000) | AID 588814;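 active = activation above the run's mean compound activation plus 3 SD, cut at about 16% in these data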;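 note: peak over basal fluorescence ratio within a 140 s kinetic read after compound addition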
# Target sequence (P11229 whole entry, looked up): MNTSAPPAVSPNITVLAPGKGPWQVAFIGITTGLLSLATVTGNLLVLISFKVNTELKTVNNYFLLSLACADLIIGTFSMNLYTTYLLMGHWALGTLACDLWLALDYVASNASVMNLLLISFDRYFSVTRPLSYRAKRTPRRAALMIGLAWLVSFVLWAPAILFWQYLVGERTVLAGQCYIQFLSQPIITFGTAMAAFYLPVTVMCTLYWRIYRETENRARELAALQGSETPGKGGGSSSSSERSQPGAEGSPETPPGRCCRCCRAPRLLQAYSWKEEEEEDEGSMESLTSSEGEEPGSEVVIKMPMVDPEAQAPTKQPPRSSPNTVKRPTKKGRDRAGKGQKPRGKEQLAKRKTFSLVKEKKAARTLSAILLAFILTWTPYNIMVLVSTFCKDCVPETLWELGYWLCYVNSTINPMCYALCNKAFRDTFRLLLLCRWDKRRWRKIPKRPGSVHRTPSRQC
# TAAR1 ag: agonists of human TAAR1; CHO RD-HGA16 TAAR1, Fluo-8 calcium fluorescence; vehicle wells 0%, saturating PEA agonist 100%; activation, % at 3 µM; actives 0.99% (n = 360,000); AID 624467;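 active = activation above the mean activation of all test compounds in the run plus 3 SD, cut at about 38% in these data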
#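 Test system: RD-HGA16 (CHO) cells co-expressing Gα16 and hTAAR1 / Benchmarks: DMSO vehicle as 0%, PEA at EC100 as 100% / Repeats: no replicates (n 1) / Measure: % activation from peak over basal fluorescence ratio, DMSO-to-PEA scaled / Timing: 17-24 h plating, Fluo-8 75 min 37 °C, 30 min RT / Technique: kinetic Fluo-8 calcium fluorescence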
# CHRM1 antagonist: blocks human M1 muscarinic receptor | CHO-K1 hM1, Fluo-8 calcium fluorescence, ACh EC80 antagonist | inhibition, % at 3 µM | actives 1.3% (n = 360,000) | AID 588852;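 active = percent inhibition above its own plate's cutoff, namely the mean of that plate's compound wells plus 3 SD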;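 note: peak over basal fluorescence ratio during 140 s after agonist addition; 0% = ACh EC80 plus DMSO and 100% = DMSO alone without agonist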
# m5-HT2A agonist: mouse HTR2A agonism via beta-arrestin recruitment; activation, % at 7.6 µM; actives 0.66% (n = 360,000); CHO-K1 mHTR2A beta-arrestin complementation, luminescence; percent of 30 µM serotonin response; P35363;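 active = activation above a run cutoff, the mean activation of all tested compounds plus 3 SD, cut at about 14% in these data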;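 note: 0% = plate median of compound wells and 100% = 30 µM serotonin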
# CHRM1 PAM: potentiates human M1 receptor response to acetylcholine; CHO-K1 hM1, Fluo-8 calcium fluorescence, ACh EC20; 0% = ACh EC20, 100% = maximal ACh; activation, % at 3 µM; actives 0.088% (n = 360,000); in the data active = activation above about 19%, passing the limit was not always enough
# Active calls of the source: *; . = no result shown. Shown are actives, neighbours in structure and some others; about 3.9% of the full set was active somewhere.
SMILES,TAAR1 antag,M1 ag,TAAR1 ag,CHRM1 antagonist,m5-HT2A agonist,CHRM1 PAM
Cc1ccc(S(=O)(=O)c2nnn3c2nc(NC2CCN(Cc4ccccc4)CC2)c2ccccc23)cc1C,.,-6.1,.,74.8*,-12.5,-23.2
CCNC(=S)NC1CC2CCCC(C1)N2CCc1ccccc1 (stereo unspecified),-3.8,-8.3,1.9,72.4*,2.1,-27.5
O=S1(=O)CCC(NC(=S)Nc2ccc3ccccc3c2)C1 (stereo unspecified),-26.1,-1.6,6.6,-10.1,0.0,6.2
CS(=O)(=O)N1N=C(c2cccs2)CC1c1ccc(Cl)o1 (stereo unspecified),2.6,-7.7,0.3,2.1,0.0,-3.9
COc1ccc(OCC(=O)Nc2ccc3c(c2)nc(CCN2CCN(c4ccccn4)CC2)n3C)cc1,5.4,-3.4,7.6,64.2*,-0.1,-28.9
CCCCNc1c(-c2ccc(-c3ccc(C(C)=O)cc3)c(OC)c2)nc2cc(C)ccn12,55.6*,-10.4,3.1,21.2,4.8,-17.1
O=C(NCCCN1CCOCC1)c1[nH]c(C(F)(F)F)nc1-c1ccccc1,9.9,0.9,-0.3,-35.1,4.9,3.9
COc1ccc(S(=O)(=O)NC(=O)C2(C)CCN2C(=O)C(C)(C)c2ccccc2)cc1 (stereo unspecified),-3.4,-3.6,1.9,-11.1,-1.1,8.0
CCN(CC)CCCNC(=O)C1c2ccccc2Oc2ccccc21,3.6,-8.7,9.7,48.6*,8.6,-26.1
S=C(Nc1ccc(Cl)cc1)N(CCCN1CCOCC1)Cc1cccs1,-0.4,-8.7,1.1,45.5*,3.8,-25.1
COc1ccc(CN(CCC(c2ccc(F)cc2)C2CCOC(C)(C)C2)C(=O)c2ccco2)cc1 (stereo unspecified),63.8*,-8.1,12.4,25.8*,1.9,-23.6
O=C(CN1C(=O)C2CC=CCC2C1=O)Nc1nc(-c2ccc(F)cc2)cs1 (stereo unspecified),51.1*,-0.4,28.2,20.1,-8.6,-10.1
Cc1cc(C)n(C(N)=NC(=O)c2ccccc2)n1,-19.0,-5.3,2.1,-11.9,-2.2,2.6
O=C(NC(=S)NC1CC1)c1cccnc1,3.3,2.8,13.8,-2.5,3.7,3.3
C=C(C)C(=O)Nc1cccc(C2=NOC3(C2)C[C@H](C(N)=O)N(C(=O)COc2ccc(Cl)cc2)C3)c1 (stereo partly specified),-13.5,-5.1,1.7,0.2,2.0,2.0
Cc1c(CCOC(=O)c2ccc(Cl)cc2Cl)sc[n+]1CC(=O)c1ccccc1,-8.4,-3.3,0.5,95.3*,-8.8,-29.0
COc1ccccc1NS(=O)(=O)c1cc(NC(=O)CCc2nc3ccccc3c(=O)[nH]2)ccc1C,33.9,-3.5,3.4,-1.6,-5.5,0.4
CC(=O)c1ccc(S(=O)(=O)NCc2ccc(C(=O)NCC(c3ccccc3)N(C)C)cc2)cc1 (stereo unspecified),-6.5,-10.7,-0.5,25.0*,-5.8,-30.0
CC(C)=CCc1cc(-c2oc3cc(O)cc(O)c3c(=O)c2O)ccc1O,5.9,-12.8,-0.1,5.2,-0.1,2.3
Cc1sc(NC(=O)CSc2nnc3scc(-c4ccccc4)n23)c(C#N)c1C,4.4,-2.3,9.4,-2.0,2.1,4.1
COC(=O)[C@]12CCCCC=C1N(CCc1ccc(OC)c(OC)c1)C(=O)[C@H](CC(=O)NCc1cccc(C(F)(F)F)c1)C2,48.7*,.,4.8,.,1.0,.
COC(=O)[C@]1(CC(C)C)N[C@H](c2ccc(-c3ccc(Cl)c(Cl)c3)cc2)[C@@H]2C(=O)N(C)C(=O)[C@@H]21,-18.7,-3.8,7.1,-13.1,0.2,6.7
COCCNc1nc(NCc2cccs2)nc2ccsc12,103.9*,93.3*,122.2*,90.9*,-1.2,-33.3
c1csc(CNc2nc(NCC3CCCCC3)c3sccc3n2)c1,60.8*,6.8,43.2*,24.5,-5.7,-13.6
CSCC[C@@H](CO)NC(=O)[C@H]1O[C@@H](n2ccc(=O)[nH]c2=O)[C@H](O)[C@@H]1O,-0.2,-1.9,-0.4,-7.6,-1.4,1.4
SMILES,TAAR1 antag,M1 ag,TAAR1 ag,CHRM1 antagonist,m5-HT2A agonist,CHRM1 PAM
CCn1ncc(Br)c1C(=O)Nc1c(C)nn(Cc2c(F)c(F)c(F)c(F)c2F)c1C,-13.3,1.2,1.6,9.3,5.7,-7.1
Cc1ccc(C(=O)OCC(=O)NCCc2ccccc2)cc1C,15.8,-7.1,14.6,1.8,3.5,0.3
COc1ccccc1Nc1cc(C(=O)NCc2cccnc2)c2ccccc2n1,35.9,-2.5,11.5,22.4,-3.1,-11.2
CCC(C)Sc1ccc(-c2nc3ccc(Cl)cn3c2NCc2ccccc2)cc1 (stereo unspecified),22.0,-4.0,3.5,-16.1,2.4,8.7
Cc1ccccc1OCCC(=O)OCC(=O)Nc1c(F)cccc1F,-7.5,-1.6,3.4,-13.6,1.4,9.3
Cc1ccccc1C1c2[nH]c3ccccc3c2CCN1Cc1cccn1-c1ncccn1 (stereo unspecified),-20.6,-6.4,-0.5,66.1*,-2.3,-25.7
Cc1cc(C)c(S(=O)(=O)NC2CCN(Cc3ccccc3)CC2)c(C)c1,-15.0,-5.0,1.4,-2.9,-7.6,1.9
O=C(CSc1nc(C(F)(F)F)cc(=O)[nH]1)Nc1cccc2ccccc12,-15.9,3.1,6.4,-29.3,13.8,24.4*
CC(NC(=O)c1ccc2ccccc2n1)c1ccc(Br)cc1 (stereo unspecified),17.6,-4.2,3.0,4.6,-8.2,-1.4
CN(C)S(=O)(=O)n1cc(/C=C(\NC(=O)c2ccccc2Cl)C(=O)NCCCN2CCOCC2)c2ccccc21,25.4,-2.2,6.9,25.8,-11.8,-12.7
COc1ccc(CN(C)C(C)C(=O)Nc2ccc(S(=O)(=O)N3CCCCC3)cc2)c(OC)c1 (stereo unspecified),-13.0,-7.0,4.0,90.7*,-2.1,-31.3
CCOC(CCNC(=O)c1cc(-c2cccs2)nc2ccccc12)OCC,48.6*,-3.4,19.3,14.4,1.7,-1.4
CC(=O)Nc1cccc(-c2cc(NC=O)c3ncc(-c4ccc(C(C)=O)cc4)n3c2)c1,43.3,-3.8,12.5,-3.7,-3.0,-2.7
COc1ccccc1N1CCN(C2=Nc3cccc4cccc2c34)CC1,18.4,-15.4,9.0,88.9*,-3.1,-35.5
Cc1ccc(NC(=O)Cn2cnc(C(=O)Nc3ccc(C)c(C)c3)n2)cc1C,0.8,-1.6,0.0,5.7,-0.5,2.9
CCOC(=O)[C@@H]1[C@H]2COc3ccc(Br)cc3[C@@H]2N2C(=O)N(c3cccc(F)c3)C(=O)[C@]12C,-5.8,-4.4,15.4,-9.9,-2.4,6.3
COc1ccc(C(=O)CSc2nnc(Cn3cnc4ccccc43)o2)cc1,17.1,-1.1,9.2,31.9*,3.4,-10.1
CCNC(=O)c1ccc(NC(=O)CC2SC(N3CCCC3)=NC2=O)cc1 (stereo unspecified),-25.0,2.9,-0.5,-25.1,0.2,27.6*
